Screens deposited in PubChem BioAssay by several laboratories.
Most compounds without a hit are left out; they make up all but 2.2% or so of the library.
AP complement – alternative complement pathway inhibitors, primary screen, biochemical, ELISA, human serum, orthogonally pooled compounds; LPS-coated ELISA, C3 deposition; tested in compound mixtures; inhibition, % at 5 µM; 0.08% of 62,000 active;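 active = inhibition above 30% in each of the two pooled mixtures holding the compound, so the lower value exceeds 30%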;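 note: 0% = serum in Mg-EGTA without compound and 100% = EDTA serum blank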
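Medium: diluted human serum in Mg2+-EGTA GVB++. Assay system: human serum complement alternative pathway, C3 deposition onto LPS. Also added: Plate-bound LPS. Technique: Anti-C3 ELISA, OD 450 nm. Measure: percent inhibition. Incubation: 1 h at 37 °C. Dosing: 5 µM each compound, pools of ten, 50 µM per pool.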
E coli RNAP – E. coli RNAP inhibitors, biochemical. DNA-directed RNA polymerase subunit beta (Escherichia coli (strain K12)), P0A8V2. E. coli RNA polymerase, fluorescence transcription assay. 0.2% of 62,000 active. inhibition, %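 (tested at 10 µM)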; in the data active = inhibition above about 20%;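 note: 0% = enzyme without compound and 100% = no enzyme blank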
RORA act – activators of orphan receptor RORA, primary screen, cell-based, luminescence; Nuclear receptor ROR-alpha (Homo sapiens), P35398; CHO-K1 Gal4-RORA LBD luciferase reporter; percent increase over mock-subtracted basal signal; activation, % at 10 µM; 1.5% of 65,000 active; AID 560, 2006;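 active = activation above the mean of all tested compounds plus 3 SD, cut at about 49% in these data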;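 note: 0% = DMSO-treated RORA cells and 100% = added signal equal to DMSO minus mock-transfected cells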
MT1-MMP txn act – MT1-MMP promoter reporter activation – cell-based, luciferase luminescence, primary screen; HT1080 MT1-MMP promoter luciferase reporter, overnight; stronger effect = higher value; AID 750, 2007; activation factor at 10 µM; 0.16% of 86,000 active;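 active = activation factor of at least 2 for MT1-MMP transcription at 10 µM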
TNAP act DEA – human TNAP enzyme activators, primary screen, biochemical, luminescent, intermediate phosphate acceptor level; AID 813, 2007; 64,000 tested, under 10 active; activation factor at 20 µM; purified TNAP, CDP-star luminescence, 100 mM DEA, 30 min; stronger effect = higher value; scale: 0 levamisole-inhibited, 1 vehicle-only enzyme; Alkaline phosphatase, tissue-nonspecific isozyme (Homo sapiens), P05186;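 active = activation factor of at least 2 at 20 µM, relative to controls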
Target sequence (P05186 whole entry, looked up): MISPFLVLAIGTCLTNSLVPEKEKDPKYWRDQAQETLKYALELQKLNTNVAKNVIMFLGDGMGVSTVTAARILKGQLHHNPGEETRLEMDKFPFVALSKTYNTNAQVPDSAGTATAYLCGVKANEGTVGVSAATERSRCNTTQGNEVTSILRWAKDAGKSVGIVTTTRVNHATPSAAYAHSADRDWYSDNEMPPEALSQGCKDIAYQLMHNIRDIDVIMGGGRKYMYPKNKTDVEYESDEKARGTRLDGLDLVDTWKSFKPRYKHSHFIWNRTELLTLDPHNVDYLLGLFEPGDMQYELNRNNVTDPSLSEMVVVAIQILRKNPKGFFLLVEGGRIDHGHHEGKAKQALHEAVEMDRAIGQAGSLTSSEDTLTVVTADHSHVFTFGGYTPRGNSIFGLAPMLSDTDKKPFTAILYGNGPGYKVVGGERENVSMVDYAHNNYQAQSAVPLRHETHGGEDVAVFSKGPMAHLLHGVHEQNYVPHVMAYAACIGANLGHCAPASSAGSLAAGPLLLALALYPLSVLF
SF1 activator – activators of human SF-1, primary screen, cell-based, CHO-K1, Gal4-SF-1 LBD, luciferase luminescence | Steroidogenic factor 1 (Homo sapiens), Q13285 | CHO-K1 Gal4-SF-1 LBD luciferase reporter; % increase over DMSO SF-1-specific signal | activation, % at 10 µM | 1.9% of 65,000 active | AID 522, 2006;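 active = activation above the mean activation of all tested compounds plus 3 SD, cut at about 50% in these data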
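Test system: CHO-K1 cells co-transfected with Gal4 DBD–human SF-1 LBD, 5xGal4 luciferase reporter. Quantity: 4,000 cells per well. Compound: 10 µM only. Incubation: compound added 1 h post-seeding, 20 h exposure at 37 °C, 5% CO2. Detection: SteadyLite luciferase luminescence. Replication: one test per compound.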
* marks the source's active call; other numbers are inactive results; . = no result shown.

SMILES	AP complement	E coli RNAP	RORA act	MT1-MMP txn act	TNAP act DEA	SF1 activator
Brc1ccc(-c2nc(-c3cccnc3)no2)o1	22.3	-5.2	28.1	1.4	0.8	66.4*
COc1ccc(-c2nc(-c3ccc(Br)o3)no2)cc1OC	5.6	5.1	60.5*	1.7	0.9	86.7*
COc1ccc(CN(C(=O)c2cc3ccccc3oc2=O)C2CCCC2)cc1	.	.	.	1.1	.	.
CCN(CC)S(=O)(=O)c1cccc(-c2cn3cc(C)ccc3n2)c1	.	.	.	1.8	.	.
O=C(NCc1cccs1)c1cc(-c2ccccc2)on1	19.9	13.3	38.0	1.1	0.9	41.5
Cc1ccc(CN2C(=O)CCC2C(=O)NCCN2CCN(c3cccc(Cl)c3)CC2)cc1 (stereo not drawn)	-1.6	11.7	0.8	1.2	1	6.9
Cc1ccc(Cc2nc(-c3ccccn3)no2)cc1	.	.	.	1.1	.	.
CCC(=O)Nc1cccc(-c2nnc(SCC(=O)NCc3ccco3)n2C)c1	2.8	-3.2	-2.4	1.2	1	-11.0
CC(=O)c1cnc2cc(-c3ccccc3)nn2c1C	-1.8	-3.9	27.9	1.1	0.9	49.8*
CC(=O)Oc1ccc(-c2nc(-c3cccnc3)no2)cc1	9.9	4.3	53.1*	0.5	0.9	28.0
CC(=O)n1c2ccccc2c2c(C#N)c(N3CCCCC3)sc21	6.2	3.5	-1.2	1.1	0.9	50.9*
COc1ccc(Nc2oc(-c3ccc(Cl)cc3)nc2C#N)cc1	.	.	.	2.2*	.	.
c1ccc(C(Cc2nc(-c3ccccn3)no2)c2ccccc2)cc1	12.6	11.2	19.9	1.3	1	14.3
O=C(NCc1ccccc1)c1noc2c1CCCCC2	7.9	3.8	30.1	1.8	0.9	52.5*
Cn1c(SCC(=O)c2ccccc2)nnc1-c1cnccn1	-0.2	7.7	30.0	1.7	0.9	61.4*
c1ccc(-c2ncnc3cc4n(c23)CCC4)cc1	.	.	.	1.3	.	.
CCNc1nc(-c2ccc(Cl)cc2)cs1	23.5	0.8	50.1*	1.1	0.9	15.9
CCc1nc(SCc2ccc(F)cc2)[nH]c(=O)c1C#N	.	.	.	1.2	.	.
O=C(c1nc2nc(-c3cccs3)cc(C(F)(F)F)n2n1)N1CCN(Cc2ccccc2)CC1	.	.	.	1.1	.	.
COC(=O)c1c(NC(=O)CCCC(=O)O)sc2c1CCC2	.	.	.	2.1*	.	.
O=C(COc1ccc(F)cc1)N1CCC(c2ccccc2)C1 (stereo not drawn)	.	.	.	2.1*	.	.
Nc1c(C(=O)c2ccc(F)cc2)oc2ccccc12	.	.	7.6	1.4	.	17.7
Cn1c(NN)nc2sc3c(c2c1=O)CC(C)(C)OC3	.	.	.	1.1	.	.
COc1cccc2cc(NC(=O)C3CCCCC3)c(=O)oc12	-11.0	5.2	56.1*	.	0.9	65.9*
CCOC(=O)c1sc(NC(=O)CSc2nc(-c3ccco3)cc(C(F)(F)F)n2)c(C(=O)OC(C)C)c1C	.	.	.	1.1	.	.
SMILES	AP complement	E coli RNAP	RORA act	MT1-MMP txn act	TNAP act DEA	SF1 activator
COc1cccc2cc(C(=O)Nc3cccc(C)n3)c(=O)oc12	26.8	-4.7	57.5*	0.6	0.9	72.7*
N#Cc1cc2ccccc2nc1SCc1ccccn1	1.8	7.8	71.3*	1.7	0.8	66.7*
O=C(Nc1ccccc1)N1CCOCC1	.	.	.	1.1	.	.
O=C(c1ccccc1)c1ccc(N2CCOCC2)c(F)c1	8.7	.	74.2*	1.3	0.9	46.4
COc1ccc(CCC(=O)Nc2ccc(-c3noc(-c4ccc(OC)c(OC)c4)n3)cc2)cc1	20.0	3.9	14.5	1.4	0.9	75.4*
C=CCNC(=O)COc1ccc(Br)cc1Cl	-2.3	8.5	28.5	1.5	0.9	24.1
CC(=O)c1c(C)nc(-c2ccc(Cl)cc2)nc1N=CN(C)C	-3.0	4.0	67.6*	1.7	1	75.6*
O=C(NCc1cccs1)c1cc(-c2cccs2)on1	8.8	4.0	83.2*	1.6	0.9	52.9*
CCOC(=O)N1CCC(NC(=O)c2ccc3c(c2)sc2nc(-c4ccccc4)cn23)CC1	12.2	3.4	53.0*	.	0.9	22.4
COc1cc(NC(=O)c2cc3ccccc3o2)c(OC)cc1Br	23.7	-5.5	-12.0	1.1	0.9	-15.3
COc1ccccc1C1CC(c2cccs2)=Nc2ccccc2S1 (stereo not drawn)	.	.	.	2.1*	.	.
COc1ccc(-c2noc(-c3cccc(Cl)c3)n2)cc1OC	5.4	-1.0	13.0	1.4	0.9	13.8
COc1ccc(-c2noc(-c3ccccc3Cl)n2)cc1OC	13.2	2.5	81.9*	1.7	0.9	45.4
O=C(NCCCn1ccnc1)C(Cc1ccccc1)N1C(=O)c2ccccc2C1=O (stereo not drawn)	.	.	-14.9	1.1	0.9	-14.4
O=C(COC(=O)C1=COCCO1)NCCCc1ccccc1	2.1	2.1	-12.2	1.2	0.9	-3.5
Brc1ccc(-c2nc(-c3ccccc3)no2)o1	4.8	.	68.4*	1.3	0.9	62.6*
Nc1ccc(-c2nc3ccccc3[nH]2)cc1	14.3	2.8	38.2	0.9	1	56.0*
COc1ccc(C2SCC(=O)N2c2c(C)n(C)n(-c3ccccc3)c2=O)cc1OC (stereo not drawn)	.	.	.	1.1	.	.
Clc1cc(Cl)c(OCc2nc(-c3ccccn3)no2)cc1Cl	0.8	1.5	52.2*	1.4	0.9	33.7
Cn1c(-c2ccccc2)cnc1SCc1nc2ccccc2c(=O)[nH]1	10.9	9.8	29.4	0.9	1.1	68.9*
COC(=O)c1cc(OC)c(OC)cc1NC(=O)c1c(-c2ccccc2Cl)noc1C	15.2	-4.3	18.3	1.2	0.9	-18.2
COc1ccc(NC(=O)c2cc(-c3ccccc3OC)on2)cc1	13.4	0.5	48.9*	1.1	0.9	12.5
CCOc1ccc(N2C(=O)CC(SC(=NC)Nc3ccc(F)cc3)C2=O)cc1 (stereo not drawn)	.	.	.	1.1	.	.
Cc1ccc2nc(-c3cccc(S(=O)(=O)N(C)C)c3)cn2c1	16.2	10.1	56.4*	1.5	0.9	51.5*
COc1cccc(NC(=O)Cn2nnc(C(=O)Nc3ccccc3)c2N)c1	9.9	-1.2	21.1	1.2	1	7.1
CCCCNC(=O)C1CCN(Cc2ccc(OCc3ccccc3)cc2)CC1	.	.	.	2*	.	.
Cc1onc(-c2ccccc2)c1C(=O)N1CCCc2ccccc21	31.9*	.	16.5	1.1	0.9	12.4
COc1ccc(-c2csc(N(CCCN(C)C)C(=O)c3cccs3)n2)cc1	7.6	3.5	-0.8	1.3	0.9	2.2
